Results on 1 compound are retold here after ChEMBL document CHEMBL5678802, “Small-molecule p21-activated kinase inhibitor PF-3758309 is a potent inhibitor of oncogenic signaling and tumor growth” (Proc Natl Acad Sci U S A, 2010).

Activity calls are given as the source filed them. The rule behind the calls is not given here.

Assay [1] deals with T1, Tyrosine-protein kinase Yes (Homo sapiens, UniProt P07947). The experiment in a line: Inhibition of human YES1 assessed as inhibition constant in presence of ATP.
T1 sequence (P07947 whole entry): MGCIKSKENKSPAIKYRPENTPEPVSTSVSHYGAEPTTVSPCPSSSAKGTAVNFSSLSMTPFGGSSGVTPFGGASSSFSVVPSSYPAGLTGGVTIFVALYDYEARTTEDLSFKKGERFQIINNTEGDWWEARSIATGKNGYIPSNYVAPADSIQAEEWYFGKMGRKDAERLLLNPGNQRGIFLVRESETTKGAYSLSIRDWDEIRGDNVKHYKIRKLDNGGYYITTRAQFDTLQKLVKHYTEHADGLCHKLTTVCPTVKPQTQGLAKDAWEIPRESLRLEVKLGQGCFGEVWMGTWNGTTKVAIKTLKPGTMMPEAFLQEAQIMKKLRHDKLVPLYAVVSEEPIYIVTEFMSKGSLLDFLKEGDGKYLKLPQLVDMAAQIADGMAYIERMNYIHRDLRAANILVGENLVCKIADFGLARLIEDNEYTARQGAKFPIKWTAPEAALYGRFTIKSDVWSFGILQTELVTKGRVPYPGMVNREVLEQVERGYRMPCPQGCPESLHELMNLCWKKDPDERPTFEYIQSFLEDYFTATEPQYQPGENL
The test system of another assay is GTL 16 cell line. Briefly: Antitumor activity against human GTL-16 cell line xenografted in nude mouse assessed as tumor growth inhibition at 10 mg/kg, po administered once daily for 9 to 18 days relative to control. In kind it is functional. To be noted: time 9-18 day, read-out: TGI. Put shortly:
(§1)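 Tumor cells were implanted s.c. into the right flank of female nu/nu nude mice aged 6–8 weeks. Animals were randomized into treatment groups once tumors were established (example: day 8 postimplant, about 170 mm3, animals >22 g). Compound in 0.5% methylcellulose was given by oral gavage. Tumors were measured with calipers two to three times per week.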
In general terms: Xenograft models place foreign cells or tissue in a host animal.

For assay [2], the target named is T1, Tyrosine-protein kinase Yes. Briefly: Inhibition of human YES1 in presence of ATP.
In another assay the test system is SK-MES-1. Briefly: Antiproliferative activity against human SK-MES-1 cells assessed as inhibition of cell proliferation incubated for 3 days by CellTiter-Glo Luminescent Cell Viability Assay. It is filed as functional, cell-based. The settings on record: SK-MES-1, 72 h. The essentials: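 Cells of each line were plated in 384-well plates on day 1 and exposed to compound from day 2 for 3 days. On day 5 all medium was aspirated. Viable cell number was read by CellTiter-Glo luminescence, which quantifies cellular ATP.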

In the next assay the test system is MCF7. The experiment in a line: Antiproliferative activity against human MCF7 cells assessed as inhibition of cell proliferation incubated for 3 days by CellTiter-Glo Luminescent Cell Viability Assay. It is filed as functional, cell-based. To be noted: MCF7, 72 h. Put shortly:
(§2)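 Cancer cell lines seeded in 384-well plates on day 1; compound added on day 2 and left for 3 days. On day 5 all medium was aspirated, and viable cells were quantified by CellTiter-Glo luminescence, which measures cellular ATP. Dose-dependent effects on proliferation were determined.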

Assay [3] addresses High affinity nerve growth factor receptor (Homo sapiens, UniProt P04629). Briefly: Inhibition of human TRKa in presence of ATP by cellular assay.
Assay [4] deals with RAC-gamma serine/threonine-protein kinase (Homo sapiens, UniProt Q9Y243). Briefly: Inhibition of human AKT3 assessed as inhibition constant in presence of ATP.
Chain of RAC-gamma serine/threonine-protein kinase (Q9Y243 whole entry): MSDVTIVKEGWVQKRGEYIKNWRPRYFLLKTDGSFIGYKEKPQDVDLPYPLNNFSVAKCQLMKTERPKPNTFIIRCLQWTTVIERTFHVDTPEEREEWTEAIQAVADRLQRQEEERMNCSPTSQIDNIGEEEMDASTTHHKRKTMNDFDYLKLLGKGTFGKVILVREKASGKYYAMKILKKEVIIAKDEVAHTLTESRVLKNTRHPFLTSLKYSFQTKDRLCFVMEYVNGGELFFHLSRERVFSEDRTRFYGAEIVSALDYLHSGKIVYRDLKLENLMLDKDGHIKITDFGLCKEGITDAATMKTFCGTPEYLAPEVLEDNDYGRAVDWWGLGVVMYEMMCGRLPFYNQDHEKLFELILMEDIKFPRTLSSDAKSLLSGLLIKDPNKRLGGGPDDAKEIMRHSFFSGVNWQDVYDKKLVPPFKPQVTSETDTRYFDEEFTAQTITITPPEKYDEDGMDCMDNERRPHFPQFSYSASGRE
Assay [5] has as its system HCT-116. Briefly: Antitumor activity against human HCT-116 cells xenografted in nude mouse assessed as reduction in total Myc level at 15 to 150 mg/kg/day administered via pump for 18 hrs by Reverse-Phase protein array analysis. It is filed as functional, organism-based. The settings on record: dose 15-150 mg/kg/day.
The target of assay [6] is Protein kinase C beta type (Homo sapiens, UniProt P05771). Briefly: Inhibition of human PKCbeta1 in presence of ATP by cellular assay.
Chain of Protein kinase C beta type (P05771 whole entry): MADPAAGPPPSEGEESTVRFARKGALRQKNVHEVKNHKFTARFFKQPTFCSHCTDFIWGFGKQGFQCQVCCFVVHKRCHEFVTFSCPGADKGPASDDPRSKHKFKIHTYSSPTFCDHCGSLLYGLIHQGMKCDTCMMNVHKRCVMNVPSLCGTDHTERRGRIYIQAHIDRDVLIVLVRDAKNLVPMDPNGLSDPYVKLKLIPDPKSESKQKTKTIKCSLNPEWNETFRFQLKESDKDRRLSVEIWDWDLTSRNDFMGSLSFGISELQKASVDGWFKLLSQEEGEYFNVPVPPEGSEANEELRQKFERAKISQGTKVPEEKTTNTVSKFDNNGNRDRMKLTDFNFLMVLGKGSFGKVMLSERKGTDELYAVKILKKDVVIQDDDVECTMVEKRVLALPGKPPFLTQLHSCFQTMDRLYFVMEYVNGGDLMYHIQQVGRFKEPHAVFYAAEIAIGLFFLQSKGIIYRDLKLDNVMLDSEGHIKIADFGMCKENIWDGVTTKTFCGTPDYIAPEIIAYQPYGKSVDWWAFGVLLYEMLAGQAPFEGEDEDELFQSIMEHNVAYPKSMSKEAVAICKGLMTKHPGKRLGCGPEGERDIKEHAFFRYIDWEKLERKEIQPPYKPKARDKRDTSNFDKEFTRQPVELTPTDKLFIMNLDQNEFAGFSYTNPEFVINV
For assay [7], the system named is HCT-116. The experiment in a line: Antitumor activity against human HCT-116 cells xenografted in nude mouse assessed as reduction in Ki67 at 15 to 25 mg/kg administered orally twice daily by immunohistochemical analysis. In kind it is functional, organism-based. The settings on record: dose 15-25 mg/kg, route po, time 3-6 day, TDE = time-dependent effect.
For the next assay, the system named is NCI-H1355. The experiment in a line: Inhibition of anchorage independent cell growth in human NCI-H1355 cells incubated for 6 days by Alamar blue reagent based fluorescence plate reader analysis. In kind it is functional. To be noted: NCI-H1355, 144 h.
Another assay relates to COLO 205. Briefly: Antitumor activity against human COLO 205 cells xenografted in nude mouse assessed as tumor growth inhibition at 20 mg/kg, po administered once daily for 9 to 18 days relative to control. It is filed as functional. To be noted: time 9-18 day, read-out: TGI. Put shortly:
as §1

For a further assay, the system named is Capan-2. Briefly: Antiproliferative activity against human Capan-2 cells assessed as inhibition of cell proliferation incubated for 3 days by CellTiter-Glo Luminescent Cell Viability Assay. In kind it is functional, cell-based. The settings on record: Capan-2, 72 h. Put shortly:
as §2
Background: ATP-based viability assays read luminescence as a measure of living cells.

The target in assay [8] is Ribosomal protein S6 kinase alpha-3 (Homo sapiens, UniProt P51812). Briefly: Inhibition of human RSK2 in presence of ATP by cellular assay.
Chain of Ribosomal protein S6 kinase alpha-3 (P51812 whole entry): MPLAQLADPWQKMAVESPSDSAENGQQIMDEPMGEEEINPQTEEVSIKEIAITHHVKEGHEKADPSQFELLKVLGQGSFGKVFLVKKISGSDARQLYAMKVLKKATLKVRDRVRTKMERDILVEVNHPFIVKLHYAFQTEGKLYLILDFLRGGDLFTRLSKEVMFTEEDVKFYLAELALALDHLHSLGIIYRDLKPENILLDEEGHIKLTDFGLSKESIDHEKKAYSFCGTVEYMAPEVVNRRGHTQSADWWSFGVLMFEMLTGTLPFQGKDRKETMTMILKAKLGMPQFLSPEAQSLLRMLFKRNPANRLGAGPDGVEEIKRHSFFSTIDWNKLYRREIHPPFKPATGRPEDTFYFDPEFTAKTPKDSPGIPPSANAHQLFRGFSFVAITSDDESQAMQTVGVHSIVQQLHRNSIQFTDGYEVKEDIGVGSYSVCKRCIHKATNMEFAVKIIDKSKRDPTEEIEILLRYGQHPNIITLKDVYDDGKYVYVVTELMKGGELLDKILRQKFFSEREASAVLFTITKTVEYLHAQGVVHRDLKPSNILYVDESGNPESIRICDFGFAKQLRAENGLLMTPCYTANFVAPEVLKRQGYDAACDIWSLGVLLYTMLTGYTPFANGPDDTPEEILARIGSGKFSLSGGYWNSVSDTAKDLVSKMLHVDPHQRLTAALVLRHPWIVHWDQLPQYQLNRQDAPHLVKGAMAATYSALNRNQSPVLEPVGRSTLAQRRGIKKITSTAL
The next assay has as its system A549. The experiment in a line: cells. The settings on record: Homo sapiens, A549, 144 h.
The test system of a further assay is HCT-15. Briefly: Antiproliferative activity against human HCT-15 cells assessed as inhibition of cell proliferation incubated for 3 days by CellTiter-Glo Luminescent Cell Viability Assay. It is filed as functional, cell-based. The settings on record: HCT-15, 72 h. The essentials:
as §2

The test system of assay [9] is HCT-116. Briefly: Antitumor activity against human HCT-116 cells xenografted in nude mouse assessed as reduction in Ki67 administered orally twice daily for 6 days by immunohistochemical analysis. The settings on record: dose 15-25 mg/kg, route po, time 6.0 day. It is filed as functional.
In the next assay the test system is HCC1806. Briefly: Antiproliferative activity against human HCC1806 cells assessed as inhibition of cell proliferation incubated for 3 days by CellTiter-Glo Luminescent Cell Viability Assay. In kind it is functional, cell-based. To be noted: HCC1806, 72 h. The essentials:
as §2

Assay [10] can be described thus: Inhibition of NF-kappaB signaling in HEK293T cells preincubated with compound for 0.5 hrs followed by TNFalpha stimulation and measured after 7 hrs by Steady-Glo luciferase assay. In kind it is cell-based. The settings on record: Homo sapiens, HEK-293T.
For assay [11], the target named is T2, Serine/threonine-protein kinase D1 (Homo sapiens, UniProt Q15139).
T2 sequence (Q15139 whole entry): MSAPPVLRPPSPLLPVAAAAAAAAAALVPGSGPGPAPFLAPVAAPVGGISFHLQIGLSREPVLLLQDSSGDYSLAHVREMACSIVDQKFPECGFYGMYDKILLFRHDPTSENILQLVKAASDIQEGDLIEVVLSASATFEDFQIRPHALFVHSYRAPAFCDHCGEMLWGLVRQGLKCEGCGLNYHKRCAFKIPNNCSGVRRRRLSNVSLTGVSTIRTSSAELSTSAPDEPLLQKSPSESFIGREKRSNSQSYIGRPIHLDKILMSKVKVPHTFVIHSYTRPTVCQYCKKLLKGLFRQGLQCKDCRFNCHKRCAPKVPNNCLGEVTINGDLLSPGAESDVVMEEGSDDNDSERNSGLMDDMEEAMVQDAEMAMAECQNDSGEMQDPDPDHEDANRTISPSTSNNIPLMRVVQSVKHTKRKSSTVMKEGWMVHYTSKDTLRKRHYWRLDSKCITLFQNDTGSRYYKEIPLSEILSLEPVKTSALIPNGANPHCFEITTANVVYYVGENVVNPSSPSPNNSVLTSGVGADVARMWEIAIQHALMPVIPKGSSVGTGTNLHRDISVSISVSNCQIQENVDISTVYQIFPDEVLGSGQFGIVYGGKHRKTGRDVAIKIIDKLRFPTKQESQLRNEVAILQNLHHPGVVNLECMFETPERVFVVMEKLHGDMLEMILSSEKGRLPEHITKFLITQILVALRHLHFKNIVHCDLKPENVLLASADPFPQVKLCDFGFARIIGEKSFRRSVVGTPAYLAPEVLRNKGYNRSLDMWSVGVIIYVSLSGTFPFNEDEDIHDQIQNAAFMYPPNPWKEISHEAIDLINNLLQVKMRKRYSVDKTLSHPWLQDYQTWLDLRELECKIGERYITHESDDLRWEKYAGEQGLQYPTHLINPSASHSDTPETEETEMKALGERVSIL
The experiment in a line: Inhibition of human PKCmu assessed as inhibition constant in presence of ATP.

A further assay concerns NCI-H1395. Briefly: Antiproliferative activity against human NCI-H1395 cells assessed as inhibition of cell proliferation incubated for 3 days by CellTiter-Glo Luminescent Cell Viability Assay. To be noted: NCI-H1395, 72 h. It is filed as functional, cell-based. The essentials: as §2
The next assay relates to BT-549. Briefly: Antiproliferative activity against human BT-549 cells assessed as inhibition of cell proliferation incubated for 3 days by CellTiter-Glo Luminescent Cell Viability Assay. The settings on record: BT-549, 72 h. It is filed as functional, cell-based. Put shortly:
as §2

Chain of High affinity nerve growth factor receptor (P04629 whole entry): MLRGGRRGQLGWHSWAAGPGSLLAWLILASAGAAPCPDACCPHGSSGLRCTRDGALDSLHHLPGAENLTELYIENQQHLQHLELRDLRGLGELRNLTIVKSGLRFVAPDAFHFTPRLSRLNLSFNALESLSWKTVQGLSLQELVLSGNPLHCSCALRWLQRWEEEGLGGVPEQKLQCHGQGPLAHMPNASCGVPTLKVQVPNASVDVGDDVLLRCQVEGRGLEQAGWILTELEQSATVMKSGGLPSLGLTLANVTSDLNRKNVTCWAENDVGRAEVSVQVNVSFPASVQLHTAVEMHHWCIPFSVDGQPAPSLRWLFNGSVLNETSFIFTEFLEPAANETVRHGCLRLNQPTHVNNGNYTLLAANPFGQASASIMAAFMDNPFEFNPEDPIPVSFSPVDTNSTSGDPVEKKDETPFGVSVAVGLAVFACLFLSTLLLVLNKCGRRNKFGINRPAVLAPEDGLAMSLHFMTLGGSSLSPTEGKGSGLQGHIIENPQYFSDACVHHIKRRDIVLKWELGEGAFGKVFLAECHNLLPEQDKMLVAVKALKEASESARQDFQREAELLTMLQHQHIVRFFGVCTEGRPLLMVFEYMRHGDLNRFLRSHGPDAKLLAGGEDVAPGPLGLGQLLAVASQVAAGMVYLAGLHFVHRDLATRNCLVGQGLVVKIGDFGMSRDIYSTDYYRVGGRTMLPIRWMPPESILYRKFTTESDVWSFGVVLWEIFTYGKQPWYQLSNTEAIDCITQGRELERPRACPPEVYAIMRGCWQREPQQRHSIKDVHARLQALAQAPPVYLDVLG

Regarding `Cc1nc(Nc2n[nH]c3c2CN(C(=O)N[C@H](CN(C)C)c2ccccc2)C3(C)C)c2sccc2n1` [PF-03758309], the Ki (as a rule, a dissociation constant, usually derived from enzyme kinetics or from competition with a known ligand) is 43 nM in assay [1], 172 nM in assay [4] and 21 nM in [11]. The inhibition in vivo at 10 mg/kg in the assay on GTL 16 cell line came out at 0%. For the same compound, the IC50 (in general, the concentration at which inhibition is half-maximal) was found to be 47 nM in assay [2]; 3.2 nM in the assay on SK-MES-1; 44.6 nM in the assay with MCF7; 2410 nM in assay [3]; 2490 nM in assay [6]; 14.2 nM in the assay on NCI-H1355. For the same compound, the IC50 in the assay on Capan-2 was 136 nM; in assay [8], 171 nM; in the assay on A549, 27.4 nM; in the assay on HCT-15, 10000 nM; in the assay on HCC1806, 1.2 nM; in assay [10], 24.2 nM. Further, the results for the IC50 in the assay on NCI-H1395 and in the assay on BT-549 were 6.4 nM and 0.41 nM, respectively. The outcome in the assay with HCT-116 [5] was Active. In addition, the Activity result in the assay on HCT-116 [7] was “Tde”; in the assay on HCT-116 [9], “Dose-Dependent Effect”. Besides, the inhibition in vivo at 20 mg/kg in the assay on COLO 205 was 106%.
